Tests used:
[1] = Drug level in mouse brain at 5 mg/kg, ip administered as single dose measured at 1 hr post dose by liquid chromatography/tandem mass spectrometric analysis; type: ADME, organism-based; conditions: read-out: Drug uptake
In short: (§1)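 Single ip dose of 5 mg/kg in 5% DMSO/7% Tween 80/3% EtOH in 0.9% saline, three mice per compound (six for one compound). At 1 h, plasma is separated by centrifugation and brain homogenized in acetonitrile. Both are quantified by LC-MS/MS, with brain corrected for 3% v/w blood. Brain/plasma ratio is reported as mean ± SEM.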

[2] = test system: Trypanosoma brucei brucei; test: Antitrypanosomal activity against Trypanosoma brucei brucei BF427 assessed as growth inhibition measured after 48 hrs by Alamar blue assay; type: functional; conditions: BF427, 48 h
In short: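 Bloodstream-form parasites in HMI-9 medium are exposed to serial compound dilutions in triplicate. Viability is read with Alamar Blue at 48 h. EC50 and EC90 come from nonlinear regression. Pentamidine isethionate is the control.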

[3] = Drug level in mouse plasma at 5 mg/kg, ip administered as single dose measured at 1 hr post dose by liquid chromatography/tandem mass spectrometric analysis; type: ADME, organism-based; in short: as §1
[4] = Selectivity index, ratio of EC50 for human HepG2 cells to EC50 for Trypanosoma brucei brucei BF427; type: toxicity; conditions: read-out: Ratio EC50
[5] = Cytotoxicity against human CRL8155 cells assessed as growth inhibition after 48 hrs by Alamar blue assay; type: cell-based; conditions: for EC50: Homo sapiens, CRL8155, 48 h; for EC90: human, crl8155, 48 h
In short: (§2)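 CRL-8155 lymphoblasts or HepG2 hepatocellular carcinoma cells are exposed 48 h to serial compound dilutions in quadruplicate. Growth is read with Alamar Blue, and 50% and 90% inhibitory concentrations come from nonlinear regression. Quinacrine is the control.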

[6] = Selectivity index, ratio of EC50 for human CRL8155 cells to EC50 for Trypanosoma brucei brucei BF427; type: toxicity; conditions: read-out: Ratio EC50
HepG2 = test: Cytotoxicity against human HepG2 cells assessed as growth inhibition after 48 hrs by Alamar blue assay; type: cell-based; conditions: for EC50: Homo sapiens, HepG2, 48 h; for EC90: human, hepg2, 48 h; in short: as §2
Liver [7] = test: Half life in human liver microsomes at 1.5 uM in presence of NADPH by liquid chromatography/tandem mass spectrometric analysis; type: ADME, microsome
Liver [8] = test: Half life in mouse liver microsomes at 1.5 uM in presence of NADPH by liquid chromatography/tandem mass spectrometric analysis; type: ADME, microsome

SMILES | concentration at 1 h [1] [nM] | EC50 [2] [µM] | EC90 [2] [µM] | concentration at 1 h [3] [nM] | selectivity ratio [4] | EC50 [5] [µM] | EC90 [5] [µM] | selectivity ratio [6] | EC50 (HepG2) [µM] | EC90 (HepG2) [µM] | t1/2 (Liver [7]) [min] | t1/2 (Liver [8]) [min]
O=C(Nc1ccc2sc(-c3ccc(F)c(F)c3)nc2c1)N1CCC(C(F)(F)F)C1 (configuration not stated) | 1970 | 1.69 | 4.88 | 4150 | – | – | – | – | – | – | – | –
O=C(Nc1ccc2scnc2c1)N1CCCC1 | – | > 20 | > 20 | – | – | – | – | – | – | – | – | –
O=C(NCCc1nc(-c2ccccc2)cs1)N1CCCCCC1 | – | 0.11 | 0.236 | – | – | – | – | – | – | – | – | –
O=C(Nc1ccc2sc(-c3cccc(F)c3F)nc2c1)N1CCCC1 | 2310 | 0.183 | 0.394 | 1300 | > 273 | > 50 | > 50 | > 273 | > 50 | > 50 | – | –
O=C(Nc1ccc2nc(-c3ccc(F)c(F)c3)sc2c1)N1CCC(F)C1 (configuration not stated) | – | > 20 | > 20 | – | – | – | – | – | – | – | – | –
O=C(Nc1ccc2sc(-c3ccccc3)nc2c1)N1CCCC1 | 4240 | 0.325 | 0.817 | 3400 | > 154 | > 50 | > 50 | > 154 | > 50 | > 50 | 30 | 18
O=C(Nc1ccc2sc(-c3ccc(F)c(F)c3)nc2c1)N1CCC(O)C1 (configuration not stated) | – | 7.68 | 13.6 | – | – | – | – | – | – | – | – | –
CC(C)(Cc1nc(-c2ccccc2)cs1)NC(=O)c1ccccc1 | – | > 10 | > 10 | – | – | – | – | – | – | – | – | –
O=C(Nc1nc2ccc(-c3ccc(F)c(F)c3)cc2s1)N1CCC(F)C1 (configuration not stated) | – | 2.23 | > 20 | – | – | – | – | – | – | – | – | –
O=C(Nc1ccc2sc(-c3cccc(F)c3)nc2c1)N1CCN(C(=O)Nc2ccc3sc(-c4cccc(F)c4)nc3c2)CC1 | – | > 20 | > 20 | – | – | – | – | – | – | – | – | –
O=C(Nc1ccc2sc(-c3ccc(F)c(F)c3)nc2c1)N1CC[C@@H](F)C1 | 6350 | 0.326 | 0.491 | 1200 | > 153 | > 50 | > 50 | > 153 | > 50 | – | – | –
CC(C)(Cc1csc(-c2ccccc2)n1)NC(=O)N1CCCCCC1 | – | > 10 | > 10 | – | – | – | – | – | – | – | – | –
O=C(Nc1ccc2sc(-c3ccc(F)cc3)nc2c1)N1CCCC1 | – | 0.375 | 0.895 | – | > 133 | > 50 | > 50 | > 133 | > 50 | > 50 | – | –
CCN(CC)CCCC(C)Nc1c2ccc(Cl)cc2nc2ccc(OC)cc12 (configuration not stated) [QUINACRINE] | – | – | – | – | – | 4.23 | 9.94 | – | 10.4 | 18.2 | – | –
CC(C)(Cc1csc(-c2ccccc2)n1)NC(=O)c1ccccc1 | – | > 10 | > 10 | – | – | – | – | – | – | – | – | –
CC(C)(CNC(=O)c1ccccc1)c1nc(-c2ccccc2)cs1 | – | > 10 | > 10 | – | – | – | – | – | – | – | – | –
O=C(NCCc1nc(-c2cccc(F)c2)cs1)N1CCc2ccccc2C1 | – | 9.76 | 13.8 | – | – | – | – | – | – | – | – | –
O=C(Nc1nc2cc(-c3ccc(F)c(F)c3)ccc2s1)N1CCC(F)C1 (configuration not stated) | – | 2.64 | 5.28 | – | – | – | – | – | – | – | – | –
O=C(Nc1ccc2sc(-c3ccc(F)c(F)c3)nc2c1)N1CCC(F)CC1 | 2520 | 0.341 | 0.596 | 2510 | > 147 | > 50 | > 50 | > 147 | > 50 | > 50 | – | –
O=C(Nc1ccc2[nH]c(-c3ccccc3)nc2c1)c1ccccc1 | – | > 10 | > 10 | – | – | – | – | – | – | – | – | –
NC1CCN(C(=O)Nc2ccc3sc(-c4ccc(F)c(F)c4)nc3c2)C1 (configuration not stated) | – | 2.32 | 2.72 | – | – | – | – | – | – | – | – | –
O=C(Nc1ccc2sc(-c3ccccc3F)nc2c1)N1CCCC1 | – | 0.983 | 1.24 | – | > 51 | > 50 | > 50 | > 51 | > 50 | > 50 | – | –
N#CC1CCN(C(=O)Nc2ccc3sc(-c4ccc(F)c(F)c4)nc3c2)C1 (configuration not stated) | – | 2.85 | 4.67 | – | – | – | – | – | – | – | – | –
O=C(Nc1ccc2sc(-c3ccc(F)c(F)c3)nc2c1)N1CCC(F)(F)CC1 | – | 2.98 | 4.17 | – | – | – | – | – | – | – | – | –
O=C(Nc1ccc2sc(-c3cccc(F)c3)nc2c1)N1CCCCC1 | – | 0.174 | 0.602 | – | > 287 | > 50 | > 50 | > 287 | > 50 | > 50 | 8.9 | 11

Source: ChEMBL document CHEMBL3992510, “Urea Derivatives of 2-Aryl-benzothiazol-5-amines: A New Class of Potential Drugs for Human African Trypanosomiasis” (J Med Chem, 2017)
